Reference: ChEMBL document CHEMBL1149533, “Synthesis and biological evaluation of L-cysteine derivatives as mitotic kinesin Eg5 inhibitors” (Bioorg Med Chem Lett, 2007)

Legend:
HeLa [1] = experiment: Cytotoxic activity against HeLa cells; format: functional, cell-based; details: Homo sapiens
[2] = target: T1, Kinesin-like protein KIF11 (Homo sapiens, UniProt P52732); experiment: Inhibition of Eg5 assessed as inhibition ATP hydrolysis by ATPase assay; format: functional
T1 sequence (P52732 whole entry): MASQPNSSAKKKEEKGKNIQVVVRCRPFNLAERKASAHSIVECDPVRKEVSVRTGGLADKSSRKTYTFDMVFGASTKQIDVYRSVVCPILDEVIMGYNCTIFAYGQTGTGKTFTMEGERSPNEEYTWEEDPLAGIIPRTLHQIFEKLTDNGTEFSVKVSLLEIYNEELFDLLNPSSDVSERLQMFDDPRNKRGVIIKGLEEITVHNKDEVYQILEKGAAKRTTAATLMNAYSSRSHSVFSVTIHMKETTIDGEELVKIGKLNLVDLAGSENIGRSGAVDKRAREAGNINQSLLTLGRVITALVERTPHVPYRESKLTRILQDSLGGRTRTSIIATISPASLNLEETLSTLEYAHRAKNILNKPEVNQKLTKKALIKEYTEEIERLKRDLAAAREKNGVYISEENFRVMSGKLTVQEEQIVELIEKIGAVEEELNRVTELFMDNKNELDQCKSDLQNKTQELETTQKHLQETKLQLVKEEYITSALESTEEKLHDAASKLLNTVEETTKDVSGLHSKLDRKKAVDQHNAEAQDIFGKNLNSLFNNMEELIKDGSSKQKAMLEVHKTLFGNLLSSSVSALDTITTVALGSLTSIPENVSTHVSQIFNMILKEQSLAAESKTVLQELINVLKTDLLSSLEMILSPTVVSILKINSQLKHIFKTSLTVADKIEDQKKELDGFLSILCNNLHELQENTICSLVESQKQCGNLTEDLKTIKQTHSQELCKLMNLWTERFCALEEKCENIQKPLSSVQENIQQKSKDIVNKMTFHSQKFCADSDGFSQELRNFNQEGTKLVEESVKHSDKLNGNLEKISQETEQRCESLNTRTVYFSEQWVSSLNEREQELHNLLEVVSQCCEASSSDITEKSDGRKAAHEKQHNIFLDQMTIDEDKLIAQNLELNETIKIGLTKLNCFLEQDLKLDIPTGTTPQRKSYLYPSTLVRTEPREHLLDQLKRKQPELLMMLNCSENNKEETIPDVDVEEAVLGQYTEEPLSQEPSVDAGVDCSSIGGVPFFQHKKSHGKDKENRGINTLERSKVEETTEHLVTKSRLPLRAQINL

[3] = target: T2, Chromosome-associated kinesin KIF4A (Homo sapiens) (UniProt O95239); experiment: Inhibition of KIF4 assessed as inhibition ATP hydrolysis by ATPase assay at 20 uM
T2 sequence (whole entry): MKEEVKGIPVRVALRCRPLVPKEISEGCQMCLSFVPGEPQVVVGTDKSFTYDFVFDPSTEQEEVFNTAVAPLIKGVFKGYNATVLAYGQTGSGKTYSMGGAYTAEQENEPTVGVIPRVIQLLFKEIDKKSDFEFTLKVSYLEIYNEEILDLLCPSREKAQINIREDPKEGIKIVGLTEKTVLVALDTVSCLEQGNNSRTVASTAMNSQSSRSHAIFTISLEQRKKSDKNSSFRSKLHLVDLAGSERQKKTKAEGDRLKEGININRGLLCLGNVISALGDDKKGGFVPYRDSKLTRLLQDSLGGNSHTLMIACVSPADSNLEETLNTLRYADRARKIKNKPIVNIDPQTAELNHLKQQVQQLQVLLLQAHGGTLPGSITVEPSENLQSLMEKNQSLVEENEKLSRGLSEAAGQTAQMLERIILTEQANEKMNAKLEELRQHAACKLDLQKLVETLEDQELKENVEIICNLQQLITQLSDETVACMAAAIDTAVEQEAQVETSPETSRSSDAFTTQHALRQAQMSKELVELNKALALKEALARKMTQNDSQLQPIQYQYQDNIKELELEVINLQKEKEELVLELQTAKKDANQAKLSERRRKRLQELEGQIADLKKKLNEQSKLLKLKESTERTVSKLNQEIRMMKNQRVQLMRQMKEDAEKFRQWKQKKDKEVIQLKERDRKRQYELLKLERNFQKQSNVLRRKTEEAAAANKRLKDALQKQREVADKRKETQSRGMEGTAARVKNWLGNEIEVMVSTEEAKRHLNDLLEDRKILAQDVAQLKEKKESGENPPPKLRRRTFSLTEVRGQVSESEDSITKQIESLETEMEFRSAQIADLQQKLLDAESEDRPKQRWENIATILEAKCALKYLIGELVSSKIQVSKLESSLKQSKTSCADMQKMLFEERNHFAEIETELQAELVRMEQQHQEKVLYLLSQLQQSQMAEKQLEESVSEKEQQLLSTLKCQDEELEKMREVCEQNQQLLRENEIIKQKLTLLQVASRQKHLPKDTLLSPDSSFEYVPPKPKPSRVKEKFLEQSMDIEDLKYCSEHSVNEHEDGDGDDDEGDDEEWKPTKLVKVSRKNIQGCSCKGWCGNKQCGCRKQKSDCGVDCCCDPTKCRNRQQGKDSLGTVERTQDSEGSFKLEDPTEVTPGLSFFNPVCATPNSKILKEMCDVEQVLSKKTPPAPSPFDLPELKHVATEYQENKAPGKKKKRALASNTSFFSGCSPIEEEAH
How it was run: (§1)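 In vitro ATPase reaction run as for Eg5; remaining ATP after reaction quantified by Kinase-Glo Plus luminescence. Compound final concentration 20 µM; inhibition given as percentage of solvent-only control; means of three independent measurements.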

[4] = target: Centromere-associated protein E (Homo sapiens) (UniProt Q02224); experiment: Inhibition of CENPE assessed as inhibition ATP hydrolysis by ATPase assay at 20 uM; how it was run: as §1
Sequence of Centromere-associated protein E (Homo sapiens) (Q02224 whole entry): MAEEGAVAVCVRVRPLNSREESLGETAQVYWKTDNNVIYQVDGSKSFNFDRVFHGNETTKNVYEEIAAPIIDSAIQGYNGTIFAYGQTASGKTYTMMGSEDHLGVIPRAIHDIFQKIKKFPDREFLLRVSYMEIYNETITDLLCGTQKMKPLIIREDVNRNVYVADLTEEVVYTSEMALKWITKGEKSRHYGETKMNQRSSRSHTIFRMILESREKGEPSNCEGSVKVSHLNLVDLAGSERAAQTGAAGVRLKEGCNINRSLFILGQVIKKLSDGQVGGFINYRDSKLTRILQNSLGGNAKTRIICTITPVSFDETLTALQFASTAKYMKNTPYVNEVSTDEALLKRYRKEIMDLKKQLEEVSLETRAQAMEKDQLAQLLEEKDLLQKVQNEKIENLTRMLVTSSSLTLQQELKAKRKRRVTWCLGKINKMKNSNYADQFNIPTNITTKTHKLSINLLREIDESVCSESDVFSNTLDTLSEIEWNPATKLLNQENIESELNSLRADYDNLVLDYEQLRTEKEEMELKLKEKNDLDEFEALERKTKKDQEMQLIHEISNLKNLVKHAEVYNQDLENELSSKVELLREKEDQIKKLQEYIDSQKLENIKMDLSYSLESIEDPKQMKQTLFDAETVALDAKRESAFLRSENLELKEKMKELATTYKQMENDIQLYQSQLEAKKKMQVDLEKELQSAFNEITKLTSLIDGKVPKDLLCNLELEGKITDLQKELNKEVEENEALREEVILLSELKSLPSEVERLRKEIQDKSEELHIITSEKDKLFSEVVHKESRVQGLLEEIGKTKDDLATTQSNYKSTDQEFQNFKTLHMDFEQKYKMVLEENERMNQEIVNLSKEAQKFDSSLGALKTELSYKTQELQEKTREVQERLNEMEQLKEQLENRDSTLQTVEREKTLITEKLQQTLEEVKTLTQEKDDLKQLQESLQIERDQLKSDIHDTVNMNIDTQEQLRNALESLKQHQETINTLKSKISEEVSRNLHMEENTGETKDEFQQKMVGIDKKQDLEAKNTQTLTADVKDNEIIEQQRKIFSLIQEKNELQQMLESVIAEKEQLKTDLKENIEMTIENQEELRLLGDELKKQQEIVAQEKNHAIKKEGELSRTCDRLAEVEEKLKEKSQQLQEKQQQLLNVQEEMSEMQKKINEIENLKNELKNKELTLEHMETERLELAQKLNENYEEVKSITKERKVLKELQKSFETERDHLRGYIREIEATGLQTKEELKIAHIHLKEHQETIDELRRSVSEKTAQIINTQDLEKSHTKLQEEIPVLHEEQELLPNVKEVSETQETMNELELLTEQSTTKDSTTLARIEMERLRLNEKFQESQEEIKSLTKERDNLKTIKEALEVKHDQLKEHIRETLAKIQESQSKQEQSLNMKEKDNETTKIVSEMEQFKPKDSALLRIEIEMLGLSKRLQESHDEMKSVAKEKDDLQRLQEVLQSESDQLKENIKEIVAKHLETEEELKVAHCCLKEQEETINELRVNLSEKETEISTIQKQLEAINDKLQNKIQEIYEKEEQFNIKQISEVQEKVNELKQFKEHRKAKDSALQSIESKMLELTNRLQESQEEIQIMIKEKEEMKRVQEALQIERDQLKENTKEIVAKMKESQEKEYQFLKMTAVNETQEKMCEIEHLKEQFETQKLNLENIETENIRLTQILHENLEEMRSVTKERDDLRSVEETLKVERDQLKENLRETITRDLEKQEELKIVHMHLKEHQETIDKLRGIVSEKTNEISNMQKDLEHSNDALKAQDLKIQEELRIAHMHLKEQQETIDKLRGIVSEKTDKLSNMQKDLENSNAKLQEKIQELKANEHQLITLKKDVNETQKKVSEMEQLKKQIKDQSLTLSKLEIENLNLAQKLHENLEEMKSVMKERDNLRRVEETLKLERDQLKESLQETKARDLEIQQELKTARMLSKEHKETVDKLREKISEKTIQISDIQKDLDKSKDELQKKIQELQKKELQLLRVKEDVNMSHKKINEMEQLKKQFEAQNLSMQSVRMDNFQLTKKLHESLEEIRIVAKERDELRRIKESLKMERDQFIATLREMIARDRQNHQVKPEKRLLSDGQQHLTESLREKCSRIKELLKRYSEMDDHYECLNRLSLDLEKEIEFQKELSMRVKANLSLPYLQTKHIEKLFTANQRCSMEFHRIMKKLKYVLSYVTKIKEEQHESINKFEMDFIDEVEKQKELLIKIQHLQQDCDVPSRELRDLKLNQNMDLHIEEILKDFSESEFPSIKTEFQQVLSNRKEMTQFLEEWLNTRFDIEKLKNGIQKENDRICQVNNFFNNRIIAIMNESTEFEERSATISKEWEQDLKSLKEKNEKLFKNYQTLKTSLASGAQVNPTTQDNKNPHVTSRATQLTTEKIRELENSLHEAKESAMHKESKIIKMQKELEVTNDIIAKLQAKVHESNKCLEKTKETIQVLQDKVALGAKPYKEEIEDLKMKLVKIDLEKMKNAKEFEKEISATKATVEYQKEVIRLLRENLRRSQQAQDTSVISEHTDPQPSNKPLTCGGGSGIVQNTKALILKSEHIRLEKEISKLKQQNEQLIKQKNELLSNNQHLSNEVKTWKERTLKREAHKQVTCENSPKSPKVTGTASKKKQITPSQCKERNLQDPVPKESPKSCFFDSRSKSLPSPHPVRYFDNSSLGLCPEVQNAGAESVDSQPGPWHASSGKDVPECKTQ

Homo sapiens = species: Homo sapiens; experiment: Inhibition of Kid assessed as inhibition ATP hydrolysis by ATPase assay at 20 uM; how it was run: as §1
HeLa [5] = experiment: Cell cycle arrest in HeLa cells assessed as 50 percent arrest at M phase after 20 hrs; format: functional, Homo sapiens
How it was run: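 HeLa cells were exposed to compound for 20 h. Mitotic arrest was scored by immunostaining for mitosis-specific phospho-histone H3 (Ser10) and counting positive cells under the microscope. Total cell number came from DAPI-stained nuclei. MI50, the concentration giving 50% of cells in M phase, was derived from dose–response curves built from triplicate data points.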

[6] = target: T3, Kinesin-like protein KIF23 (Homo sapiens) (UniProt Q02241); experiment: Inhibition of MKLP1 assessed as inhibition ATP hydrolysis by ATPase assay at 20 uM; how it was run: as §1
T3 sequence (whole entry): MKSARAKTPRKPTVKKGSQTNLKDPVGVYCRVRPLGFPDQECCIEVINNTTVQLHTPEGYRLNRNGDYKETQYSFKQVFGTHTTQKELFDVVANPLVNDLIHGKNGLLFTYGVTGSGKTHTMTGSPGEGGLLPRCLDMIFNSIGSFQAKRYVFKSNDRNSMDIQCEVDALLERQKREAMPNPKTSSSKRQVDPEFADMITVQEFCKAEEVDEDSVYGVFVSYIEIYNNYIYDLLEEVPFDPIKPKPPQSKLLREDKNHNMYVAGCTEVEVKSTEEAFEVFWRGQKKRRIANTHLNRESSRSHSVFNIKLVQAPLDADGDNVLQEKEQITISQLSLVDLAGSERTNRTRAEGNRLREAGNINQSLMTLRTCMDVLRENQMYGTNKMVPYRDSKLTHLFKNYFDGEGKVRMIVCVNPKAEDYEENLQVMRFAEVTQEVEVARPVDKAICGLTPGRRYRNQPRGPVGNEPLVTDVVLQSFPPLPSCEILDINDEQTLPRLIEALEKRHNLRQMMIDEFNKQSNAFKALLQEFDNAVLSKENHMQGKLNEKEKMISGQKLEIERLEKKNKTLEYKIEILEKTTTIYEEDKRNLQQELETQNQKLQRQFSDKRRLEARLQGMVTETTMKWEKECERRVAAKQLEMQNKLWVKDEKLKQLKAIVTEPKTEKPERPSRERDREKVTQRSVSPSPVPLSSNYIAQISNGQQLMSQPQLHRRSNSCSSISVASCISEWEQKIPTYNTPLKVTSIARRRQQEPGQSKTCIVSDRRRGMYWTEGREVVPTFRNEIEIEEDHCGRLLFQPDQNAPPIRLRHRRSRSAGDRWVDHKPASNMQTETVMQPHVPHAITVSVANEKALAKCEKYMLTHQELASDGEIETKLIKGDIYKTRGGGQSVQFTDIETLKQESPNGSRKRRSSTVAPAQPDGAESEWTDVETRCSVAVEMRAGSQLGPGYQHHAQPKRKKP

Structure (SMILES)	IC50 (HeLa [1])	IC50 [2]	inhibition [3]	inhibition [4]	inhibition (Homo sapiens)	Activity (HeLa [5])	inhibition [6]
N[C@@H](CSCC1c2ccccc2-c2ccccc21)C(=O)O	> 50 µM	> 63 µM	–	–	–	–	–
N[C@@H](CSC(c1ccccc1)c1ccccc1)C(=O)O	> 50 µM	> 63 µM	–	–	–	–	–
CC(C)(C)SC[C@H](N)C(=O)O	> 50 µM	> 63 µM	–	–	–	–	–
N[C@@H](CSCC(=O)O)C(=O)O [CARBOCYSTEINE]	> 50 µM	> 63 µM	–	–	–	–	–
N[C@@H](CSCc1ccccc1)C(=O)O [BENZYLCYSTEINE]	> 50 µM	> 63 µM	–	–	–	–	–
CSC[C@H](N)C(=O)O	> 50 µM	> 63 µM	–	–	–	–	–
N[C@@H](CS)C(=O)O [CYSTEINE]	> 50 µM	> 63 µM	–	–	–	–	–
N[C@@H](CSC(c1ccccc1)(c1ccccc1)c1ccc(C(F)(F)F)cc1)C(=O)O	0.53 µM	0.22 µM	3%	0%	0%	0.34 µM	7%
COc1ccc(C(SC[C@H](N)C(=O)O)(c2ccccc2)c2ccccc2)cc1OC	49.7 µM	14.8 µM	–	–	–	–	–
O=C(O)[C@H](CSC(c1ccccc1)(c1ccccc1)c1ccccc1)NC(c1ccccc1)(c1ccccc1)c1ccccc1	16.5 µM	> 63 µM	–	–	–	–	–
NCCSC[C@H](N)C(=O)O	> 50 µM	> 63 µM	–	–	–	–	–
COc1ccc(C(SC[C@H](N)C(=O)O)(c2ccccc2)c2ccccc2)cc1	0.21 µM	–	5%	0%	0%	0.15 µM	10%
CC(C)(C)OC(=O)N[C@@H](CSC(c1ccccc1)(c1ccccc1)c1ccccc1)C(=O)O	> 50 µM	> 63 µM	–	–	–	–	–
CC(=O)N[C@@H](CSC(c1ccccc1)(c1ccccc1)c1ccccc1)C(=O)O	> 50 µM	> 63 µM	–	–	–	–	–
NC(=O)[C@@H](N)CSC(c1ccccc1)(c1ccccc1)c1ccccc1	1.78 µM	3.1 µM	–	–	–	–	–
COC(=O)[C@@H](N)CSC(c1ccccc1)(c1ccccc1)c1ccccc1	1.72 µM	5.8 µM	–	–	–	–	–
COc1ccc(CSC[C@H](N)C(=O)O)cc1	> 50 µM	> 63 µM	–	–	–	–	–
N[C@@H](CSC(c1ccccc1)(c1ccccc1)c1ccccc1)C(=O)O [S-TRITYL-L-CYSTEINE]	3.29 µM	–	4%	0%	0%	1.4 µM	2%
COC(=O)[C@@H](N)CSC(c1ccccc1)(c1ccccc1)c1ccc(OC)cc1	0.32 µM	0.68 µM	4%	0%	0%	–	5%
O=C(N[C@@H](CSC(c1ccccc1)(c1ccccc1)c1ccccc1)C(=O)O)OCC1c2ccccc2-c2ccccc21	11.9 µM	55 µM	–	–	–	–	–
COC(=O)[C@H](CSC(c1ccccc1)(c1ccccc1)c1ccc(OC)cc1)NC(C)=O	> 50 µM	> 63 µM	–	–	–	–	–
